The array DNA melting data of Ke et al. (doi:10.1101/2024.01.08.574731)

Columns and labels:
[1] = melting temperature; fluorescence melt of hairpins on a sequencing array, two-state fit, raised by 9.35 °C to match UV melts; conditions: sodium 0.088 M
Procedure, shortened: (§1)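 To match UV melts, fitted temperatures were raised by 9.35 °C. These fits were bootstrapped two-state models that gave melting temperature and folding enthalpy, combined by inverse variance over four replicates. The input was normalised Cy3 fluorescence of library hairpins with annealed Cy3 and quencher oligos on a sequenced MiSeq flow cell, imaged in 50 mM Na-HEPES pH 8.0, 25 mM NaCl in 2.5 °C steps up to 60 °C.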

[2] = folding enthalpy; higher = less favourable; fluorescence melt of hairpins on a sequencing array, two-state fit; conditions: sodium 0.088 M
Procedure, shortened: as §1

| Sequence | Tm [1] | folding enthalpy [2] |
| --- | --- | --- |
| GGGGACGGAAACACCCCC ((((..(....)..)))) | 34.8 °C | -22.6 kcal/mol |
| GGGGACGGAAACGTCTCC ((.((((....)))).)) | 57.2 °C | -27.5 kcal/mol |
| GGGGACGGAAACGTTCCC (((.(((....))).))) | 61.4 °C | -43.9 kcal/mol |
| GGGGAGGAAACTCCCC ((((((....)))))) | 66.3 °C | -36.9 kcal/mol |
| GGGGAGGGAAACCTTCCC (((.(((....))).))) | 53.4 °C | -33 kcal/mol |
| GGGGATCGAAAGATTCCC (((.(((....))).))) | 57.5 °C | -53.6 kcal/mol |
| GGGGATGGAAACACCCCC ((((.((....)).)))) | 49 °C | -26.4 kcal/mol |
| GGGGATGGAAACATTCCC (((.(((....))).))) | 51.6 °C | -40.9 kcal/mol |
| GGGGCCGAAAGGCCGCCC ((((((....)))..))) | 56.9 °C | -9.69 kcal/mol |
| GGGGCGGGAAACCGCTCC ((.((((....)))).)) | 66.9 °C | -19.8 kcal/mol |
| GGGGCGGGAAACCGTCCC (((.(((....))).))) | 67.7 °C | -34.9 kcal/mol |
| GGGGCGTCGAAAGACCCC (((..(((....)))))) | 57.3 °C | -16.9 kcal/mol |
| GGGGCTGGAAACGGCCCC (((((.(....).))))) | 66.8 °C | -40.7 kcal/mol |
| GGGGCTGGAAACGGCCTC (.(((.(....).))).) | 50.2 °C | -20.8 kcal/mol |
| GGGGGACGAAAGTCTCCC (((.(((....))).))) | 66 °C | -34.4 kcal/mol |
| GGGGGAGAAATCCCCC ((((((....)))))) | 65.5 °C | -29.9 kcal/mol |
| GGGGGAGGAAACTCTCCC (((.(((....))).))) | 52.7 °C | -38 kcal/mol |
| GGGGGAGGAAACTTCCCC ((((.((....)).)))) | 54.4 °C | -47.8 kcal/mol |
| GGGGGCGAAAGCCCTCCC ((((((....)))..))) | 51.9 °C | -9.75 kcal/mol |
| GGGGGCGAAAGCCGACCC ((((((....)))..))) | 54 °C | -15.1 kcal/mol |
| GGGGGCGAAAGCCGTCCC ((((((....)))..))) | 49.4 °C | -13.7 kcal/mol |
| GGGGGCGAAAGCCTACCC ((((((....)))..))) | 49.8 °C | -15 kcal/mol |
| GGGGGCGAAAGCCTCCCC ((((((....)))..))) | 61.4 °C | -11.5 kcal/mol |

| Sequence | Tm [1] | folding enthalpy [2] |
| --- | --- | --- |
| GGGGGCGAAAGCCTGCCC ((((((....)))..))) | 43.8 °C | -13.7 kcal/mol |
| GGGGGCGGAAACGCCCTC (.(((((....))))).) | 63.4 °C | -11.6 kcal/mol |
| GGGGGCGGAAACGCTCCC (((.(((....))).))) | 67.6 °C | -32.6 kcal/mol |
| GGGGGGGGAAACCCCCTC (.(((((....))))).) | 67.8 °C | -12.5 kcal/mol |
| GGGGGTGGAAACGCCCCC (((((.(....).))))) | 66.9 °C | -28.9 kcal/mol |
| GGGGTACCGAAAGGTCCC (((..(((....)))))) | 56.7 °C | -27.5 kcal/mol |
| GGGGTACGAAAGTAACCC (((.(((....))).))) | 60.9 °C | -34.1 kcal/mol |
| GGGGTAGGAAACTACCTC (.(((((....))))).) | 48 °C | -20 kcal/mol |
| GGGGTAGGAAACTACTCC ((.((((....)))).)) | 47.6 °C | -30.1 kcal/mol |
| GGGGTCGAAAGACTTCCC ((((((....)))..))) | 39 °C | -15.6 kcal/mol |
| GGGGTCGGAAACGGCCCC ((((.((....)).)))) | 67.9 °C | -31.7 kcal/mol |
| GGGGTGAAAACCCC (((((....))))) | 66.6 °C | -21.1 kcal/mol |
| GGGGTGGAAACACCCC ((((((....)))))) | 68.8 °C | -38.9 kcal/mol |
| GGGGTGGGAAACCACCTC (.(((((....))))).) | 55.2 °C | -16.2 kcal/mol |
| GGGGTGGGAAACCGCCTC (.((.((....)).)).) | 49.6 °C | -18.6 kcal/mol |
| GGGGTGGGAAACCGCTCC ((.(.((....)).).)) | 47.7 °C | -21.9 kcal/mol |
| GGGGTTCGAAAGAACCC (((.(((....)))))) | 69.3 °C | -17.9 kcal/mol |
| GGGGTTGGAAACAGCCCC ((((.((....)).)))) | 57.9 °C | -44.7 kcal/mol |
| GGGGTTGGAAACGACCTC (.(((.(....).))).) | 40.3 °C | -20.7 kcal/mol |
| GGGTAACCGAAAGGTCCC (((..(((....)))))) | 45.8 °C | -18 kcal/mol |
| GGGTAACGAAAGTTCCC (((.(((....)))))) | 50.1 °C | -24.4 kcal/mol |
| GGGTAAGGAAACTCACCC ((((.((....)).)))) | 36.8 °C | -28.4 kcal/mol |
| GGGTACCCGAAAGGGCCC (((..(((....)))))) | 47.8 °C | -18.6 kcal/mol |

| Sequence | Tm [1] | folding enthalpy [2] |
| --- | --- | --- |
| GGGTACGAAAGTAATCCC ((((((....)))..))) | 39 °C | -20.7 kcal/mol |
| GGGTACGAAAGTACACCC ((((((....)))..))) | 50.2 °C | -13.4 kcal/mol |
| GGGTACGAAAGTAGACCC ((((((....)))..))) | 46.2 °C | -19.2 kcal/mol |
| GGGTACGGAAACACACCC ((((..(....)..)))) | 32.6 °C | -21.9 kcal/mol |
| GGGTACGGAAACGTATCC ((.((((....)))).)) | 51.8 °C | -30.1 kcal/mol |
| GGGTACTCGAAAGAGCCC (((..(((....)))))) | 39.6 °C | -19.6 kcal/mol |
| GGGTAGCGAAAGCTCCC (((.(((....)))))) | 53.6 °C | -40.3 kcal/mol |
| GGGTAGGGAAACCTACCC (((((((....))))))) | 64 °C | -50.9 kcal/mol |
| GGGTATGCGAAAGCACCC (((..(((....)))))) | 50.4 °C | -21.2 kcal/mol |
| GGGTATGGAAACATACTC (.(((((....))))).) | 44.8 °C | -23 kcal/mol |
| GGGTATGGAAACATGCCC (((.(((....))).))) | 54.3 °C | -50.4 kcal/mol |
| GGGTATGGAAACATGTCC ((..(((....)))..)) | 34 °C | -15.6 kcal/mol |
| GGGTATGGAAACGTACCC (((((.(....).))))) | 50.1 °C | -42.7 kcal/mol |
| GGGTCAGGAAACCAACCC ((((..(....)..)))) | 33 °C | -15.7 kcal/mol |
| GGGTCAGGAAACTAACCC ((((.((....)).)))) | 38.2 °C | -25.4 kcal/mol |
| GGGTCCCGAAAGGGCCC (((.(((....)))))) | 68 °C | -29.5 kcal/mol |
| GGGTCCGAAAGGAACCC ((((((....))).))) | 64.1 °C | -22.1 kcal/mol |
| GGGTCCGAAAGGACACCC ((((((....)))..))) | 55.5 °C | -11 kcal/mol |
| GGGTCCGAAAGGAGCCCC ((((((....)))..))) | 66.4 °C | -11 kcal/mol |
| GGGTCCGAAAGGATGCCC ((((((....)))..))) | 45.5 °C | -24.3 kcal/mol |
| GGGTCCGCGAAAGCGCCC (((..(((....)))))) | 40 °C | -14.9 kcal/mol |
| GGGTCGCGAAAGCGCCC (((.(((....)))))) | 65.3 °C | -22.4 kcal/mol |
